Data set [1] concerns Cynomolgus monkey. The data set is described as follows: Induction of IFNalpha levels in cynomolgus monkey plasma at 1 mg/kg, po after 24 hrs by ELISA. Type of data set: functional, Macaca fascicularis. A digest of the protocol: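 Healthy cynomolgus monkeys given single oral doses of 1, 3, 9 and 30 mg/kg, with a 2-week wash-out planned between doses. Systemic cytokine levels in plasma were sampled at 0.5, 1, 2, 4, 9 and 24 h postdose.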
A general note: ELISA stands for enzyme-linked immunosorbent assay.

Data set [2] deals with Liver. Description: Proinflammatory activity in C57BL/6J mouse liver assessed as CXCL-1 levels at 30 mg/kg, po by multiplex assay (reference value: 25 pg/g). Type of data set: functional.
The test system of data set [3] is Plasma. The data set is described as follows: Induction of IFNalpha levels in C57BL/6J mouse plasma at 10 mg/kg, po by ELISA. In kind it is functional.
The test system of data set [4] is Plasma. The data set is described as follows: Proinflammatory activity in C57BL/6J mouse plasma assessed as CXCL-1 levels at 30 mg/kg, po by multiplex assay (reference value: 230 pg/ml). In kind it is functional.
Data set [5] is described as follows: Metabolic stability in mouse liver microsomes assessed as compound metabolized at 1 uM after 15 mins. Type of data set: ADME, microsome. The conditions noted are these: read-out: Drug metabolism. Put shortly: (§1)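 Mouse (M) or human (H) liver microsomes incubated with compound at 1 μM; percent metabolized after 15 min.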
A general note: Liver microsomes are a subcellular fraction often used to study metabolism.

Data set [6] concerns Cynomolgus monkey. Description: Induction of ISG response in cynomolgus monkey plasma assessed as upregulation of Oas1b mRNA expression at 9 mg/kg, po after 24 hrs by Fluidigm RT-qPCR analysis (reference value: 1). Type of data set: functional, Macaca fascicularis. Put shortly:
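Cynomolgus monkeys, single oral doses of 1, 3, 9 and 30 mg/kg with a planned 2-week wash-out between doses. Systemic ISG (ISG15, Mx1, OAS1) mRNA was measured by Fluidigm RT-qPCR at 1, 2, 4, 8 and 24 h postdose.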

In data set [7] the target is T1, Toll-like receptor 7 (Homo sapiens) (UniProt Q9NYK1).
T1 sequence (whole entry): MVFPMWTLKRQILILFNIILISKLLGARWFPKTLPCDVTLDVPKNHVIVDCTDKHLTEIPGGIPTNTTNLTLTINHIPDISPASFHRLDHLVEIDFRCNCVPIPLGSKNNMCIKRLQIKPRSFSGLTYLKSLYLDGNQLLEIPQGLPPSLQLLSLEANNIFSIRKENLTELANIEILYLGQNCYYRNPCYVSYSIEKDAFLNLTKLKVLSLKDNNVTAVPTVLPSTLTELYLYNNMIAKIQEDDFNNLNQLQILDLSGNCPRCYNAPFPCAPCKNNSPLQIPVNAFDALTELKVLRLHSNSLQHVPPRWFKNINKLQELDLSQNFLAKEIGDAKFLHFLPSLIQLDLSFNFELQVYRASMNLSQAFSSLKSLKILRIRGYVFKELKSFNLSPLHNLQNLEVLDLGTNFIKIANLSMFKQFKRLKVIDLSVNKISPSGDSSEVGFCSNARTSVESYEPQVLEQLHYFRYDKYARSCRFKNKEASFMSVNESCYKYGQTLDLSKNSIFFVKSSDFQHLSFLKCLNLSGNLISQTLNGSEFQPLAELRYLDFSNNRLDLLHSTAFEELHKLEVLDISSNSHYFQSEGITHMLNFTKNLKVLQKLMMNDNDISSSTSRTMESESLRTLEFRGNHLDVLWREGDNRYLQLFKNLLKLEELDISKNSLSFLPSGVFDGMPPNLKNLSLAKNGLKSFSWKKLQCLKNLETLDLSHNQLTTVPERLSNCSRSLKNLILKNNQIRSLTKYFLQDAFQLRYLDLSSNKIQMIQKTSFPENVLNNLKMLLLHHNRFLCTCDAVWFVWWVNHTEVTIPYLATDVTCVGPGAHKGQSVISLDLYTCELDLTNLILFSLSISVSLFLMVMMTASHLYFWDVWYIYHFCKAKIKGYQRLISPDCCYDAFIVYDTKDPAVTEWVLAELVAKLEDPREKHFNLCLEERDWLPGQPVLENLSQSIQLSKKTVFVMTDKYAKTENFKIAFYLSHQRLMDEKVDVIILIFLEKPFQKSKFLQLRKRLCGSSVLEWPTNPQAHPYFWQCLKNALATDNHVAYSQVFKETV
The data set is described as follows: Agonist activity at TLR7 in human PBMC assessed as suppression of HCV replicon replication in human HuH7 luc/neo cells harboring RNA encoding bicistronic expression construct comprising wild type HCV type 1b NS3-NS5B regions exposed to conditioned media from compound treated PBMCs after 24 hrs by luciferase reporter gene assay. In kind it is cell-based. A digest of the protocol: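 Human PBMCs were incubated with compound. Their medium was then transferred onto an HCV replicon system, so the antiviral read-out reflects interferon and cytokines the PBMCs induced. Values are reported as lowest effective concentration (LEC), averaged when determined in two or more independent experiments.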
(In general: Replicon systems follow genome replication, usually without infectious particles.)

Data set [8] relates to Cynomolgus monkey. The data set is described as follows: Upregulation of Tlr7 expression in cynomolgus monkey plasma at 9 mg/kg, po after 24 hrs by Fluidigm RT-qPCR analysis (reference value: 1.8). In kind it is functional, Macaca fascicularis.
The subject of data set [9] is Cynomolgus monkey. The data set is described as follows: Plasma concentration in cynomolgus monkey at 1 mg/kg, po by LC-MS analysis. Type of data set: ADME, organism-based, Macaca fascicularis. As to conditions: in vivo.
The nature of data set [10]: Metabolic stability in human liver microsomes assessed as compound metabolized at 1 uM after 15 mins. Type of data set: ADME, microsome. As to conditions: read-out: Drug metabolism. A digest of the protocol: as §1
The subject of data set [11] is Plasma. Description: Proinflammatory activity in C57BL/6J mouse plasma assessed as IL-1beta levels at 1 mg/kg, po by multiplex assay (reference value: 60 pg/ml). In kind it is functional, organism-based.
Data set [12] has as its system Liver. The data set is described as follows: Proinflammatory activity in C57BL/6J mouse liver assessed as IL-1beta levels at 1 mg/kg, po by multiplex assay. Type of data set: functional.
The test system of data set [13] is Liver. Description: Effect on cytokine profile in C57BL/6J mouse liver assessed as IL-12p70 levels at 10 mg/kg, po by multiplex assay (reference value: 5 pg/g). In kind it is functional. Put shortly: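 Single oral gavage in 20% HP-β-CD to healthy C57BL/6 mice, groups of 15 at 0.3, 1, 3, 10 or 30 mg/kg. Three mice per group sacrificed at 0.5, 1, 2, 4 or 7 h. Plasma and liver cytokines by multiplex, maximum level reported, rounded to nearest multiple of 5.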

The test system of data set [14] is Plasma. Description: Proinflammatory activity in C57BL/6J mouse plasma assessed as IL-6 levels at 1 mg/kg, po by multiplex assay (reference value: 505 pg/ml). Type of data set: functional.
The nature of data set [15]: AUC (0 to last) in cynomolgus monkey plasma at 30 mg/kg, po by LC-MS analysis. In kind it is ADME, organism-based, Macaca fascicularis. On the set-up: dose 30 mg/kg, route oral, time 0 - last. Put shortly:
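Healthy cynomolgus monkeys received single oral doses of 1, 3, 9 and 30 mg/kg, with a 2-week wash-out between doses. Systemic compound concentrations were measured by LC–MS at 0.25, 0.5, 1, 2, 4, 8 and 24 h postdose.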

Data set [16] in a line: Cmax in Sprague-Dawley rat liver at 10 mg/kg, po. In kind it is ADME, organism-based. Details: dose 10 mg/kg, route oral. A digest of the protocol:
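Male Sprague-Dawley rats given 10 mg/kg po as a solution. Compound measured in portal vein, systemic plasma and liver. Cmax taken from concentration–time profiles.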

The subject of data set [17] is Plasma. The data set is described as follows: Proinflammatory activity in C57BL/6J mouse plasma assessed as IL-1beta levels at 0.3 mg/kg, po by multiplex assay (reference value: 60 pg/ml). Type of data set: functional.
Data set [18] has as its system Cynomolgus monkey. The data set is described as follows: Activation of monocytes in cynomolgus monkey plasma assessed as upregulation of MCP1 levels at 1 mg/kg, po after 24 hrs by Luminex assay (reference value: 385 pg/ml). In kind it is functional, Macaca fascicularis.
Data set [19] deals with Cynomolgus monkey. Description: Proinflammatory activity in cynomolgus monkey plasma assessed as TNFalpha levels at 9 mg/kg, po after 24 hrs by Luminex assay (reference value: 285 pg/ml). In kind it is functional, Macaca fascicularis.

We go through one compound from ChEMBL document CHEMBL4130635, “2,4-Diaminoquinazolines as Dual Toll-like Receptor (TLR) 7/8 Modulators for the Treatment of Hepatitis B Virus” (J Med Chem, 2018).

Bounds are passed on as bounds.

As a reminder, the AUC(0-t) is the area under the concentration-time curve up to a stated or last time point. A word on the Cmax: it is the peak of the concentration-time curve. In the case of `CCC[C@@H](CCO)Nc1nc(N)nc2c(F)cccc12`, the Activity in [1] is 3465 pg/mL; in data set [2], >83333 pg/g; in data set [3], >3200 pg/mL; in data set [4], >10000 pg/mL; in data set [11], “Below limit of detection”; in [12], 16445 pg/g. In addition, the Activity in [13] was found to be 790 pg/g; in data set [14] it was 1150 pg/mL; in data set [17] it was 50 pg/mL; in data set [18] it was 2820 pg/mL; in data set [19], 350 pg/mL. The metabolised at 0.25 h, 1 µM was 93% in data set [5] and 43% in data set [10]. For the same compound, the “fold change (FC)” value in data set [6] is given as 260; in [8], 3.5. Further, the MEC in data set [7] came out at 0.25 µM. Also, the Cp in data set [9] is 5.9 ng/mL. Also, in [15], the area under the curve AUC(0-t) came out at 5200 ng·h/mL. Moreover, the Cmax in [16] came out at 285 ng/g.
